# Data taken from ChEMBL document CHEMBL4033795, “Design, Synthesis, and Structure-Activity Relationship Study of 2-Oxo-3,4-dihydropyrimido[4,5- d]pyrimidines as New Colony Stimulating Factor 1 Receptor (CSF1R) Kinase Inhibitors” (J Med Chem, 2018).
# Tests used:
# [1] = tested on: RAW264.7; test: Antimigratory activity against mouse RAW264.7 cells assessed as inhibition of human LNCaP-MDV-CM mediated macrophage migration at 1.25 uM after 24 hrs by crystal violet staining based transwell assay relative to control; assay type: functional; conditions: RAW264.7, 24 h
# Procedure, shortened: (§1)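 RAW264.7 cells, (2−4) × 10^5, were placed serum-free in the upper insert of a transwell. The lower chamber held conditioned medium from LNCaP cells grown 48 h in 10% FBS RPMI 1640 with 10 μM MDV3100 or DMSO. Compound at 0.625–5.0 μM was added to the top chamber for 24 h at 37 °C. Migrated cells were fixed in methanol, stained with 0.25% crystal violet and counted in six random fields at 200×. Three independent experiments.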
# [2] = tested on: RAW264.7; test: Downregulation of MMP9 mRNA expression in mouse RAW264.7 cells after 48 hrs by qRT-PCR analysis relative to DMSO; assay type: functional, cell-based
# Procedure, shortened: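 RAW264.7 macrophages were treated 48 h with compound at 0.08, 0.4 or 2.0 μM, or DMSO vehicle. Total RNA was extracted with TRIzol and transcripts were quantified by qRT-PCR using gene-specific primers. Run three times, each in triplicate.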
# [3] = target: T1, Macrophage colony-stimulating factor 1 receptor (Mus musculus) (UniProt P09581); test: Inhibition of CSF1R phosphorylation in mouse RAW264.7 cells assessed as reduction in AKT phosphorylation at 80 nM preincubated for 6 hrs followed by CSF1 stimulation for 20 mins by Western blot analysis relative to control; assay type: cell-based
# T1 sequence (whole entry): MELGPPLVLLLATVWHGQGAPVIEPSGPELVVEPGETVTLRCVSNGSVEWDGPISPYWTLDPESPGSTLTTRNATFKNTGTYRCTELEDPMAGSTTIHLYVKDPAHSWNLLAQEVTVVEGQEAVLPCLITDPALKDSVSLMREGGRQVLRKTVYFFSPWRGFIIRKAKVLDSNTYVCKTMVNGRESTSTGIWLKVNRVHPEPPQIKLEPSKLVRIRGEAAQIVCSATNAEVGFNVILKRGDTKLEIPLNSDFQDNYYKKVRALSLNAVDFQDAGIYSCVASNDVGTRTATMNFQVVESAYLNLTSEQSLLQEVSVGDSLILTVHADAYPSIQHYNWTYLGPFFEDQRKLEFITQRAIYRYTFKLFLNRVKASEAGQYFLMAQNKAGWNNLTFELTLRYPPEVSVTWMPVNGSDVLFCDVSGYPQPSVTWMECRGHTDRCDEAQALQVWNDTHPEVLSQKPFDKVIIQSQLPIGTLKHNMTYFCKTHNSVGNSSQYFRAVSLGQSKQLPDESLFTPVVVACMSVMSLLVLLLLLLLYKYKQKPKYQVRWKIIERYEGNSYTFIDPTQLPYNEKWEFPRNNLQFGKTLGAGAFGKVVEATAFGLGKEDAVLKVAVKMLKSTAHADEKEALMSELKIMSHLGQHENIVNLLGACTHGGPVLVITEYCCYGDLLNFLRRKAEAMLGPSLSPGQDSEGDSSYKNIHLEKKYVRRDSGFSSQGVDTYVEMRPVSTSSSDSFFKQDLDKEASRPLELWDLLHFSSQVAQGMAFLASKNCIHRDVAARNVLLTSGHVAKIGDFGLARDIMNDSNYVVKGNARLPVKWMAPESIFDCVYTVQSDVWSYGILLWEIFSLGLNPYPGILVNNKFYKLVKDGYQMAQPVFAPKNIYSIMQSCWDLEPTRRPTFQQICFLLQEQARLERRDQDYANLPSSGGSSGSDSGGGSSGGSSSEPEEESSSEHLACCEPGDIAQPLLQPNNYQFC
# Procedure, shortened: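 RAW264.7 cells were seeded, incubated overnight and treated 6 h with graded compound concentrations, then stimulated 20 min with CSF-1 (50 ng/mL). Lysates were run on 8−12% SDS-PAGE and immunoblotted for p-CSF1R (Tyr723), CSF1R, p-AKT, AKT and GAPDH. Bands were quantified and normalized to GAPDH. Mean ± SEM of at least three experiments.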
# [4] = tested on: RAW264.7; test: Antimigratory activity against mouse RAW264.7 cells assessed as inhibition of human LNCaP-MDV-CM mediated macrophage migration after 24 hrs by crystal violet staining based transwell assay; assay type: functional, cell-based; procedure, shortened: as §1
# [5] = tested on: RAW264.7; test: Inhibition of protumorigenic potential of mouse RAW264.7 cells assessed as abrogation of human LNCAP cell growth enhancement of macrophages at 0.4 uM co-cultured for 48 hrs by CCK8 assay relative to control; assay type: functional; conditions: RAW264.7, 48 h
# Procedure, shortened: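 LNCaP cells, (2−4) × 10^5, were seeded in the lower transwell chamber. After 2 h, (1−2) × 10^6 RAW264.7 cells were added in a 0.4 μm insert. Compound at 0.016–2.0 μM was added to the top chamber and cells were cocultured 48 h at 37 °C. LNCaP cells were then imaged and counted by CCK8. Run three times, each in triplicate.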
# [6] = target: Platelet-derived growth factor receptor beta (Homo sapiens, UniProt P09619); test: Inhibition of recombinant human PDGFRbeta expressed in baculovirus using poly (4:1 Glu, Tyr) peptide as substrate after 1 hr by ADP-Glo assay
# Platelet-derived growth factor receptor beta, sequence (P09619 whole entry, the tested form may be a part): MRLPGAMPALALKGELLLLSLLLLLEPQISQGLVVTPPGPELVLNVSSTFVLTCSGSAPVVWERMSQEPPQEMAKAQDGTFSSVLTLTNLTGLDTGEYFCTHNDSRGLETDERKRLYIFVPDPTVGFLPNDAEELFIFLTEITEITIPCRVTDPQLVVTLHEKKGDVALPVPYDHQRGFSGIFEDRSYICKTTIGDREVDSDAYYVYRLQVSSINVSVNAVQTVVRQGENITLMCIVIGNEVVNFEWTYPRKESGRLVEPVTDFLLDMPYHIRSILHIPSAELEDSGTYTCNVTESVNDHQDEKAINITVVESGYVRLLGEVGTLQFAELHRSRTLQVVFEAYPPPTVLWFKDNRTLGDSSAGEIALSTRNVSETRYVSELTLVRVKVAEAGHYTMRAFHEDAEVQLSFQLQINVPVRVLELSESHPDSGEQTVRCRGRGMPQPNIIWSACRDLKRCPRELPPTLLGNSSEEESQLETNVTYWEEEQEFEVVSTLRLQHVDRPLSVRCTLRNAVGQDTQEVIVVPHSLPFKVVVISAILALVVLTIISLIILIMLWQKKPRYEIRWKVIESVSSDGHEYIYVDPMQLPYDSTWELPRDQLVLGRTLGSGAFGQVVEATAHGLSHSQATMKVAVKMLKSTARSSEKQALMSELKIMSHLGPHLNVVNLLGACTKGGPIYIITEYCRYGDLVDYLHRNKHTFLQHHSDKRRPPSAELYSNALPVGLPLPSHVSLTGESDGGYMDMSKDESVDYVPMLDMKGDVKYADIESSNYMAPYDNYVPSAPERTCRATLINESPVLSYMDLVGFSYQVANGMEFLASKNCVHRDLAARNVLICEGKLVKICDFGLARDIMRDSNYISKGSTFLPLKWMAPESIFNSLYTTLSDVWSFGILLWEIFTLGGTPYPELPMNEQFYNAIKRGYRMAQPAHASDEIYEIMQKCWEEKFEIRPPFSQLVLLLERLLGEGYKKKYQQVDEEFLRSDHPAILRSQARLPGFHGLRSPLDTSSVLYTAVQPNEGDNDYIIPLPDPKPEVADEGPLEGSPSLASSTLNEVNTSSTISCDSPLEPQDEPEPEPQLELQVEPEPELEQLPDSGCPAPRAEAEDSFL
# [7] = target: Fibroblast growth factor receptor 3 (Homo sapiens, UniProt P22607); test: Inhibition of cytoplasmic recombinant human His-tagged FGFR3 (399 to 806 residues) expressed in baculovirus using tyr4 peptide as substrate after 1 hr by FRET-based Z'-Lyte assay
# Fibroblast growth factor receptor 3, sequence (P22607 whole entry, the tested form may be a part): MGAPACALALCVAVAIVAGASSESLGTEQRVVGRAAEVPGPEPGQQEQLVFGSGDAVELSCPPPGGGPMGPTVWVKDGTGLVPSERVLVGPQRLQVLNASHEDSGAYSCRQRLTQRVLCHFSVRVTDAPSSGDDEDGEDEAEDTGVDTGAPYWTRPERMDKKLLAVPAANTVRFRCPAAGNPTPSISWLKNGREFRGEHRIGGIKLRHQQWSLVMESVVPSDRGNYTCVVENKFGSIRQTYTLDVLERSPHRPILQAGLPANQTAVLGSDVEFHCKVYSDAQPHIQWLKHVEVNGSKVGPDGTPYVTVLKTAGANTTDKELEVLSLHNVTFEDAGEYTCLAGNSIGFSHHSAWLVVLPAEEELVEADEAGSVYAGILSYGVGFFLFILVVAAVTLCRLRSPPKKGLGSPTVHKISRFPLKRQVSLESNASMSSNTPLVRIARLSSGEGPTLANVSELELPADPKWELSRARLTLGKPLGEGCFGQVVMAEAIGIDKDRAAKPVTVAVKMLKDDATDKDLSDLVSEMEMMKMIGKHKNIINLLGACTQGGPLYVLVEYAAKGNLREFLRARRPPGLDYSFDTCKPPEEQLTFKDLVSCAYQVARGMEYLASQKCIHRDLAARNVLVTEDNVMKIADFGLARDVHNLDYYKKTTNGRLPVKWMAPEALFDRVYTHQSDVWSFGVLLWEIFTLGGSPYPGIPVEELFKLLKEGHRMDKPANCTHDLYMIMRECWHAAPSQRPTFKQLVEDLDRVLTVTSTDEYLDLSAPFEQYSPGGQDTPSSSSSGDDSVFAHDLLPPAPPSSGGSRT
# [8] = target: Tyrosine-protein kinase Lyn (Homo sapiens) (UniProt P07948); test: Inhibition of recombinant human LYN-B expressed in bacterial expression system at 100 nM by KINOMEscan assay relative to control
# Tyrosine-protein kinase Lyn (Homo sapiens), sequence (P07948 2-512 limits assumed): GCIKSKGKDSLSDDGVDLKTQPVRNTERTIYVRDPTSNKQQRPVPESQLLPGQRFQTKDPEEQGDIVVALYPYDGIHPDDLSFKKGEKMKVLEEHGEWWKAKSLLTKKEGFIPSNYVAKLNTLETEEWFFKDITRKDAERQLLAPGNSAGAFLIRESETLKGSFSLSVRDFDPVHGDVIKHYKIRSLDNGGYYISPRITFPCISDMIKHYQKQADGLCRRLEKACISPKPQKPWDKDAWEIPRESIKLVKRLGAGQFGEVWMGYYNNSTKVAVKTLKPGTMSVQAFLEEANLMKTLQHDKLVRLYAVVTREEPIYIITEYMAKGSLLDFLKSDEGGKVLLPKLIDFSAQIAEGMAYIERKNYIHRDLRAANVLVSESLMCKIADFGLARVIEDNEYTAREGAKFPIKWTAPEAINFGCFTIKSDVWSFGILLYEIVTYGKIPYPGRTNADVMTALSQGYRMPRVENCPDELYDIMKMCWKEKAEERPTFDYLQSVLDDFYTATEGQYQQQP
# [9] = tested on: Rattus norvegicus; test: Apparent clearance in Sprague-Dawley rat at 25 mg/kg administered via oral gavage measured up to 72 hrs by LC/MS analysis; assay type: ADME, organism-based; conditions: in vivo, iv, 5 mg/kg, in the assay text read “5 mg/kg administered intravenously” for “25 mg/kg administered via oral gavage”
# Procedure, shortened: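 Male Sprague-Dawley rats, 4–6 weeks old, acclimatised 1 week, were dosed iv at 5 mg/kg or by oral gavage at 25 mg/kg. Vehicle was 2% DMSO, 4% EtOH, 4% castor oil, 90% H2O. Blood was drawn by orbital sinus puncture from 2 min to 72 h into heparinized tubes. Plasma was assayed by LC/MS with propranolol as internal standard. Three animals per group.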
# [10] = target: Ephrin type-A receptor 1 (Homo sapiens) (UniProt P21709); test: Inhibition of recombinant human EPHA1 (V588 to I913 residues) expressed in bacterial expression system at 100 nM by KINOMEscan assay relative to control
# Ephrin type-A receptor 1 (Homo sapiens), sequence (P21709 whole entry, the tested form may be a part): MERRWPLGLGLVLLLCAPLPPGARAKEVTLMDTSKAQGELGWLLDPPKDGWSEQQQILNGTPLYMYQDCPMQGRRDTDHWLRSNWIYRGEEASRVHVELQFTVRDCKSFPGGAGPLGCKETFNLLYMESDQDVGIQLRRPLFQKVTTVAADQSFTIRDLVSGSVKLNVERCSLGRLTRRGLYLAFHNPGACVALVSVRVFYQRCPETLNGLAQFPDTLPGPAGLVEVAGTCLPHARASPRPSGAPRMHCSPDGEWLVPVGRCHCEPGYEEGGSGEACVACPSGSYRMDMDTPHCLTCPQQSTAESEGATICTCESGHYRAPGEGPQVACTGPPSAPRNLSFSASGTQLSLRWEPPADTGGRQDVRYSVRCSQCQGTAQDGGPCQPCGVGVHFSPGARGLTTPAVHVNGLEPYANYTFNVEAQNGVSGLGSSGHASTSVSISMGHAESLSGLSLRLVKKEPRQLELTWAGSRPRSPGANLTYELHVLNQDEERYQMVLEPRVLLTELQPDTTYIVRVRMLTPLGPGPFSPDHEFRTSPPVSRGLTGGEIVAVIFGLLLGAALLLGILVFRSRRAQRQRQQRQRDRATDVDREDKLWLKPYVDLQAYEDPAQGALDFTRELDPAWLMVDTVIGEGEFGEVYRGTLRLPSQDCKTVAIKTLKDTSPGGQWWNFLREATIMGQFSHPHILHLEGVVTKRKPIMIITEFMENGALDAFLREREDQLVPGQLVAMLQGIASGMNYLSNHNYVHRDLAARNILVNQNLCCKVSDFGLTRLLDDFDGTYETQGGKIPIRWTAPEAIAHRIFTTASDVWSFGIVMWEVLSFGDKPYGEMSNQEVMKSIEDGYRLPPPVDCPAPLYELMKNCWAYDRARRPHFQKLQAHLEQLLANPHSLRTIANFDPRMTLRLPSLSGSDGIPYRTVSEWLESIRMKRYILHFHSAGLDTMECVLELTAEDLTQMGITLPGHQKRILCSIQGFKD
# [11] = tested on: RAW264.7; test: Antimigratory activity against mouse RAW264.7 cells assessed as inhibition of human LNCaP-MDV-CM mediated macrophage migration at 0.625 uM after 24 hrs by crystal violet staining based transwell assay relative to control; assay type: functional; conditions: RAW264.7, 24 h; procedure, shortened: as §1
# [12] = target: Tyrosine-protein kinase ABL1 (Homo sapiens) (UniProt P00519); test: Inhibition of human ABL1 (S229 to K512 residues) expressed in mammalian expression system at 100 nM by KINOMEscan assay relative to control
# Tyrosine-protein kinase ABL1 (Homo sapiens), sequence (P00519 whole entry, the tested form may be a part): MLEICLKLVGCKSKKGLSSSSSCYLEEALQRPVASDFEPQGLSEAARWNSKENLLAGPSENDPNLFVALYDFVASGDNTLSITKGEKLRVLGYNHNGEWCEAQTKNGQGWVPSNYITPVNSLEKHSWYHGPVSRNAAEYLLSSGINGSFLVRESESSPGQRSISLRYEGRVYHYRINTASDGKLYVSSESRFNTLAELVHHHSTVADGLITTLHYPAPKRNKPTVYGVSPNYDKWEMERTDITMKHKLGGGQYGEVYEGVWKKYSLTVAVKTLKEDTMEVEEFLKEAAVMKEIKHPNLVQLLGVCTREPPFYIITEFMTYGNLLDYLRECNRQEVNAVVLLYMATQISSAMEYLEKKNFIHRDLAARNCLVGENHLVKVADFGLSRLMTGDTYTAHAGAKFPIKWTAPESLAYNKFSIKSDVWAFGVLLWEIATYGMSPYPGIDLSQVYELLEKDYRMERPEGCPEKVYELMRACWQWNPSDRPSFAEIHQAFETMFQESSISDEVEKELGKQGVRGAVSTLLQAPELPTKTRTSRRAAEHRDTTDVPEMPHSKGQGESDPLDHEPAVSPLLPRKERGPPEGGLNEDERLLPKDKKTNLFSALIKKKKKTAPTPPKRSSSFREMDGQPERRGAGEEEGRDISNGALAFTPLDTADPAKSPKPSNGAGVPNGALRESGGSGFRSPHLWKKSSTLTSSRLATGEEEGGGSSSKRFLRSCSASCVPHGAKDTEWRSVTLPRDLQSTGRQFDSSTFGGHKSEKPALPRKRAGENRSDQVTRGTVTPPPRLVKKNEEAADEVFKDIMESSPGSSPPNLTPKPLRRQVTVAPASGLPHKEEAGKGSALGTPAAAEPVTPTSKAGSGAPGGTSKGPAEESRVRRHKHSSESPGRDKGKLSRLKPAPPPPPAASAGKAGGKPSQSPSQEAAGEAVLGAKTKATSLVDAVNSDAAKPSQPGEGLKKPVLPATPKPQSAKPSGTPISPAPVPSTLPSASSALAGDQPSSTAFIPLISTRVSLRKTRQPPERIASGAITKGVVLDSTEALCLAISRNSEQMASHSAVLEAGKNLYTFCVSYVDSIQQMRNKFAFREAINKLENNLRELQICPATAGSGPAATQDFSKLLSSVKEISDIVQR
structure (smiles),measurement,setting,value
CCC(=O)N1CC[C@H](N2C(=O)N(c3cc(OC)ccc3Cl)Cc3cnc(Nc4ccc(N5CCN(C6COC6)CC5)c(C)c4)nc32)C1,inhibition at 1.25 µM,[1],52.7%
same,Activity,[2],Dose-dependent effect
same,inhibition,[3],50%
same,inhibition,[4],Dose-dependent effect
same,inhibition at 0.4 µM,[5],85%
same,IC50,[6],106 nM
same,IC50,[7],40.2 nM
same,inhibition,[8],> 90%
same,CL(app),[9],1.73 L/h/kg
same,inhibition,[10],> 90%
same,inhibition at 0.625 µM,[11],44.5%
same,inhibition,[12],> 90%
